Only some compounds are listed: those with a hit (about 3.3% of all), similar ones and a draw of the others.
XiGFP reactiv: activators of inactive X chromosome reactivation, primary screen, imaging, XiGFP fibroblasts, GFP high-content imaging, set 2. activation, % at 7.58 µM. hit rate 0.055% among 360,000. XiGFP mouse fibroblasts, % GFP-positive cells imaging, 3 d; cells co-treated with 5-aza-dC sensitizer; scaled so ellipticine positive control = 100%;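 active = mean normalized replicate activation at least 10% and every replicate at or above 10%; inconclusive = only one of the two criteria met; inactive = mean below 10% and not all replicates reach 10%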
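System: 68-5-11 XiGFP fibroblast line; Timing: 3 days compound exposure; Compound dosing: one concentration, pinned; Benchmarks: positive control ellipticine, 6 µM final; Buffer or medium: DMEM containing 5-aza-dC.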
E-selectin induc: E-selectin induction in HUVECs, primary screen, imaging, HUVEC, immunofluorescence imaging, single point | P16581 | normalized: neutral wells 0, TNF-alpha wells 100 | activation, % at 7.58 µM | hit rate 0.37% among 260,000 | AID 686992, 2013;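 active = mean E-selectin-positive cell signal at least 10% of the positive control, reached in at least 60% of replicates, without over 20% cell loss; inconclusive = no rule given, readout overlaps actives, possibly toxicity-flagged; inactive = the rest, including those meeting only one limit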
Target sequence (P16581 whole entry, looked up): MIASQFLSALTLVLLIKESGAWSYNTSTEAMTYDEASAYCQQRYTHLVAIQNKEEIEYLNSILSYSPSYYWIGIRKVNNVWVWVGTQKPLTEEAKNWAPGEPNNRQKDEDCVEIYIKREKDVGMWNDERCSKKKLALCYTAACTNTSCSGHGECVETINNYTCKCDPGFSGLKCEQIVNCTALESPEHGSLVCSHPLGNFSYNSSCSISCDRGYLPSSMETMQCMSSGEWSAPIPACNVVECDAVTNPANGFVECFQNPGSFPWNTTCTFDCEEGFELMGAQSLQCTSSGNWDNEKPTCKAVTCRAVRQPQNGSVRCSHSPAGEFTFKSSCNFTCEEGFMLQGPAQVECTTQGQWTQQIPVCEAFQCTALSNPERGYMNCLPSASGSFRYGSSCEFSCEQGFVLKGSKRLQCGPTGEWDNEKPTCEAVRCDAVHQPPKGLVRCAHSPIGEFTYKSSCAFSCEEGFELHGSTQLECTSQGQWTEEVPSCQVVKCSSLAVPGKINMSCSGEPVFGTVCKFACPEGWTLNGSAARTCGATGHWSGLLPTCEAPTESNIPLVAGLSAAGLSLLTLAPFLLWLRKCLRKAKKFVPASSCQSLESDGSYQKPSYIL
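System: HUVEC / Compound: single concentration / Signal: immunofluorescence imaging / Read-out: percent E-selectin-positive cells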
Statin myotox sup: suppressors of statin myotoxicity in C2C12 myotubes, primary screen, cell-based, single point, plate reader. C2C12 myotubes + simvastatin, ATP luminescence, 48 h; scaled: DMSO 0, geranylgeraniol control 100. rescue of ATP level, % at 7.49 µM. hit rate 0.78% among 330,000. AID 602340, 2012;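 active = mean ATP rescue above about 67%, or every replicate alone reaching that limit, limit read from the data, passing the limit was not always enough; inconclusive = no clear call, values can overlap the other calls; inactive = mean under the limit and some replicate under it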;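 note: myotubes were challenged with 10 µM simvastatin during compound exposure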
PglD inh: C. jejuni PglD acetyltransferase inhibitors, primary screen, biochemical, DTNB colorimetric, single point; purified PglD enzyme, DTNB colorimetric CoA detection; AID 602405, 2012; inhibition, % at 12.5 µM; hit rate 0.098% among 360,000; UDP-N-acetylbacillosamine N-acetyltransferase PglD (Campylobacter jejuni); in the data active = inhibition above about 16%, passing the limit was not always enough; inconclusive = no clear call, values can overlap the other calls
FGF22 binding: binders of human FGF22 protein, primary screen, FGF22 synaptogenesis inhibitor project, biophysical, thermal shift, single point. recombinant FGF22 thermal shift, SYPRO orange fluorescence; percent of sucrose octasulfate shift, DMSO zero. activity (Tm shift, normalised), % at 9.99 µM. hit rate 1.5% among 340,000;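 active = mean Tm shift, scaled 0 neutral to 100 positive control, at about 1.3% or above, every replicate too, limit read from the data; inconclusive = no clear call, values can overlap the other calls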
DENV2 CPE rescue: inhibitors of DENV2 cytopathic effect, primary screen, cell-based, plate reader, single concentration. CPE inhibition, % at 9.99 µM. DENV2-infected cells, cytopathic effect rescue. hit rate 1.7% among 350,000; in the data active = CPE inhibition above about 20%, passing the limit was not always enough; inconclusive = no clear call, values can overlap the other calls; tested in BHK-21 cells
Numbers stand for hits; ! = not confirmed by another sample.

What do the screens show for `CC1=CCC[C@H]2[C@H](C1)C(=O)C[C@@H](C)[C@]2(C)CC/C(=C/CO)CO`?
Statin myotox sup: inactive; PglD inh: inactive; FGF22 binding: inactive; DENV2 CPE rescue: 24

Results for C[C@@H]1CN([C@H](C)CO)C(=O)c2cccc(NC(=O)c3cnccn3)c2O[C@H]1CN(C)S(=O)(=O)c1ccccc1 ?
XiGFP reactiv: inactive; E-selectin induc: inactive; Statin myotox sup: inactive

What do the screens show for `C[C@@H]1CN([C@@H](C)CO)C(=O)Cc2cc(NC(=O)c3ccncc3)ccc2O[C@H]1CN(C)Cc1ccncc1`?
XiGFP reactiv: inactive; E-selectin induc: inactive; Statin myotox sup: inactive; PglD inh: inactive; FGF22 binding: inactive; DENV2 CPE rescue: inactive

What do the screens show for `CC(C)Oc1cccc(C(=O)C2CCCN(Cc3ccc(Oc4ncccn4)cc3)C2)c1` (stereo not given)?
XiGFP reactiv: inactive; FGF22 binding: 42.9; DENV2 CPE rescue: inactive

How did O=C1c2ccccc2-c2nnc(-c3ccccc3)cc21 do in these assays?
Statin myotox sup: inactive; PglD inh: inactive

Results for Cc1noc(C)c1NC(=O)Nc1ccc2c(c1)C(=O)N([C@@H](C)CO)C[C@@H](C)[C@H](CN(C)C)OCCCC[C@@H](C)O2 ?
XiGFP reactiv: inactive; E-selectin induc: inactive; Statin myotox sup: inactive; PglD inh: inactive; FGF22 binding: inactive; DENV2 CPE rescue: inactive

How did COc1ccccc1NC(=O)N1CCCCN2[C@H](CO)[C@H](c3ccc(C#Cc4ccccc4)cc3)[C@@H]2C1 do in these assays?
XiGFP reactiv: inactive; E-selectin induc: inactive; PglD inh: inactive; FGF22 binding: inactive; DENV2 CPE rescue: 25.1

How did CC(C)NC(=O)Nc1cccc2c1O[C@H](CN(C)C(=O)Nc1cccc3ccccc13)[C@@H](C)CN([C@H](C)CO)C2=O do in these assays?
XiGFP reactiv: inactive; E-selectin induc: inactive; Statin myotox sup: inactive; PglD inh: inactive; FGF22 binding: inactive; DENV2 CPE rescue: inactive

Results for COc1ccc(S(=O)(=O)Nc2ccc3c(c2)C(=O)N([C@@H](C)CO)C[C@H](C)[C@@H](CN(C)C(=O)Nc2c(C)noc2C)OCCCC[C@@H](C)O3)cc1 ?
XiGFP reactiv: inactive; E-selectin induc: inactive; Statin myotox sup: inactive; PglD inh: inactive; FGF22 binding: inactive; DENV2 CPE rescue: inactive

Results for C[C@]12CC[C@H](OC(=O)CCC(=O)O)CC1=CCC1C2CC[C@@]2(C)C1CC[C@@H]2N (stereo not given in full) ?
XiGFP reactiv: inactive; E-selectin induc: inactive; Statin myotox sup: inactive; PglD inh: inactive; FGF22 binding: 43; DENV2 CPE rescue: inactive

Results for CCCNC(=O)Nc1ccc2c(c1)C(=O)N(C)C[C@@H](OC)[C@H](C)CN(CC1CCCC1)[C@@H](C)CO2 ?
XiGFP reactiv: inactive; E-selectin induc: inactive; Statin myotox sup: inactive

What do the screens show for `C[C@H]1CN([C@@H](C)CO)C(=O)c2c(c3ccccc3n2C)-c2ccccc2CO[C@@H]1CN(C)C(=O)Nc1ccc(F)cc1`?
XiGFP reactiv: inactive; E-selectin induc: inactive; PglD inh: inactive; FGF22 binding: inactive; DENV2 CPE rescue: inactive

What do the screens show for `COc1ccc(S(=O)(=O)N(C)C[C@H]2Oc3ccc(NC(=O)c4ccncc4)cc3C(=O)N([C@H](C)CO)C[C@@H]2C)cc1`?
XiGFP reactiv: inactive; E-selectin induc: 54; Statin myotox sup: inactive; PglD inh: inactive; FGF22 binding: inactive; DENV2 CPE rescue: inconclusive

Results for COc1ccc(S(=O)(=O)Nc2ccc3c(c2)C(=O)N([C@H](C)CO)C[C@H](C)[C@H](CN(C)C(=O)Nc2c(C)noc2C)OCCCC[C@H](C)O3)cc1 ?
XiGFP reactiv: inactive; E-selectin induc: inactive; Statin myotox sup: inactive; PglD inh: inactive; FGF22 binding: 1.3; DENV2 CPE rescue: inactive

What do the screens show for `C=CCNc1nc(Nc2ccc([N+](=O)[O-])cc2)nc(OCC)n1`?
XiGFP reactiv: inactive; E-selectin induc: inactive; FGF22 binding: inactive; DENV2 CPE rescue: inactive

How did COc1ccc(/C=C/C(=O)O)cc1S(=O)(=O)NC1CCS(=O)(=O)C1 (stereo not given) do in these assays?
XiGFP reactiv: inactive; FGF22 binding: 43.9; DENV2 CPE rescue: inactive

What do the screens show for `Cc1cccc(S(=O)(=O)N2CCCCN3[C@H](C2)[C@H](c2ccc(-c4ccccc4)cc2)[C@@H]3CO)c1`?
PglD inh: inactive; FGF22 binding: inactive; DENV2 CPE rescue: inactive

What do the screens show for `COc1ccccc1CNC(=O)C[C@@H]1C[C@H]2c3cc(NS(=O)(=O)c4ccc(F)cc4)ccc3O[C@H]2[C@@H](CO)O1`?
XiGFP reactiv: inactive; E-selectin induc: inactive; Statin myotox sup: inactive; PglD inh: inactive; FGF22 binding: inactive; DENV2 CPE rescue: inactive

Results for CS(=O)(=O)Nc1ccc2c(c1)[C@@H]1C[C@@H](CC(=O)N3CCCCC3)O[C@@H](CO)[C@@H]1O2 ?
XiGFP reactiv: inactive; E-selectin induc: inactive; Statin myotox sup: inactive; PglD inh: inactive; FGF22 binding: inactive; DENV2 CPE rescue: inactive

What do the screens show for `COc1ccc(CN(C)C[C@@H]2Oc3ccc(NC(=O)Cc4cn(C)c5ccccc45)cc3CC(=O)N([C@H](C)CO)C[C@H]2C)cc1`?
XiGFP reactiv: inactive; E-selectin induc: inactive; Statin myotox sup: 80.8; PglD inh: inactive; FGF22 binding: inactive; DENV2 CPE rescue: inactive

How did C[C@@H]1CN([C@@H](C)CO)C(=O)c2cccc(NS(=O)(=O)c3cccs3)c2O[C@@H]1CN(C)C(=O)Nc1ccc(C(F)(F)F)cc1 do in these assays?
XiGFP reactiv: inactive; E-selectin induc: inactive; Statin myotox sup: 95.7; PglD inh: inactive; FGF22 binding: inactive; DENV2 CPE rescue: inactive

What do the screens show for `COc1ccc(S(=O)(=O)Nc2ccc3c(c2)C(=O)N([C@@H](C)CO)C[C@H](C)[C@@H](CN(C)Cc2ccc4c(c2)OCO4)OCCCC[C@@H](C)O3)cc1`?
XiGFP reactiv: inactive; E-selectin induc: inactive; Statin myotox sup: inactive; PglD inh: inactive; FGF22 binding: inactive; DENV2 CPE rescue: 24

What do the screens show for `CC(C)NC(=S)N/N=C1\CCCc2ccccc21`?
XiGFP reactiv: inactive; FGF22 binding: 43.1; DENV2 CPE rescue: inactive

High-throughput results from PubChem BioAssay.
